Assay outcomes (PubChem)
PAD4 FP inh = blocks human protein arginine deiminase 4; recombinant PAD4, RCA probe fluorescence polarization; inhibition, % at 6.36 µM; 0.41% of 330,000 active; AID 485272;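 active means percent inhibition above a cutoff equal to the mean of all tested compounds plus 3 SD, cut at about 15% in these data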;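 further: 0% = PAD4 with RCA probe and DMSO and 100% = probe without PAD4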
GSTO1 counter = GSTO1 inhibition, counter-screen for RBBP9 inhibitors; P78417; recombinant GSTO1, activity-based probe fluorescence polarization; inhibition, % at 5.96 µM; 1.1% of 300,000 active;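 active means inhibition above the campaign mean inhibition plus 3 SD, cut at about 35% in these data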;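 further: 0% = GSTO1-1 with DMSO and 100% = wells lacking GSTO1-1 enzyme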
Target sequence (P78417 whole entry, looked up): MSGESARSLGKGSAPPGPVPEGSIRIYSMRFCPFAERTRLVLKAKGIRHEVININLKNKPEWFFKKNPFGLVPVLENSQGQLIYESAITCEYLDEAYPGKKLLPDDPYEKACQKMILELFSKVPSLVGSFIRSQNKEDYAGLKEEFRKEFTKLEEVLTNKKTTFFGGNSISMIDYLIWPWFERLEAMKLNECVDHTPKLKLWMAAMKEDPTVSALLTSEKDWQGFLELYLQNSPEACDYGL
TDP2 absorb = blocks human TDP2 phosphodiesterase activity. AID 720702. O95551. inhibition, % at 12.8 µM. 0.34% of 370,000 active. recombinant TDP2, T5PNP hydrolysis, p-nitrophenol absorbance 415 nm;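 active means inhibition above the mean of all tested compounds plus 3 SD, set per campaign, cut at about 25% in these data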;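 further: 0% = DMSO with enzyme and 100% = buffer with substrate but no TDP2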
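Test system: human TDP2 enzyme; Input: 120 nM TDP2 per well; Buffer or medium: Mg2+-containing Tris-HCl buffer, pH 7.5; Reagent: 5 mM T5PNP; Dosing: 12.8 µM single point, 1% DMSO; Incubation: reaction 2 h, 37 °C; Detection: p-Nitrophenol epi absorbance; Read-out: % inhibition relative to enzyme-containing and enzyme-free wells; Replicates: single well per compound.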
Apaf-1 inh = inhibitors of human Apaf-1 apoptosome | O14727 | reconstituted apoptosome caspase-3 activity, DEVD-Rh110 fluorescence | inhibition, % at 20 µM | 0.71% of 330,000 active; active means inhibition of at least 40% at 20 µM;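 further: plate controls were DMSO wells for no effect and DEVD-CHO caspase inhibitor wells for full effect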
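Medium: Hepes buffer, pH 7.5 / System: biochemical Apaf-1 apoptosome reconstitution / Measured by: Rh110 fluorescence, excitation 480 nm, emission 540 nm / Times: compound with Apaf-1, dATP, procaspase-3 30 min, then 50 min reaction, room temperature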
PRMT1 FP inh = inhibitors of human PRMT1; inhibition, % at 2.79 µM; recombinant PRMT1, activity-based probe fluorescence polarization; AID 652257; 1.3% of 370,000 active; Q99873;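 active means inhibition above about 21% made by adding two undisclosed values, limit read from the data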
* hit, by the source's call; . = no result given; + = active, no number. Sampled rows, rich in hits. Any-hit rate of the full collection: about 2.6%.

SMILES	PAD4 FP inh	GSTO1 counter	TDP2 absorb	Apaf-1 inh	PRMT1 FP inh
CC(=O)OCC1(C)CN(c2ccccc2)N(C(=O)c2ccc(F)cc2)C1=O (stereo unspecified)	-2	36*	5	-9	-3
O=c1[nH]cnc2c1ncn2C1CCC(CO)O1 (stereo unspecified)	.	.	-15	.	-6
COc1ccc2[nH]c3c(=O)n(/N=C/c4ccc(OC)c(CN5CCCC5)c4)c(C)nc3c2c1	2	7	-11	43*	4
CCOc1ccc(N2C(=O)CC(NCc3ccc(S(N)(=O)=O)cc3)C2=O)cc1 (stereo unspecified)	-3	4	11	-18	5
CCCCN(C(=O)c1cccc(N2C(=O)c3ccccc3C2=O)c1)c1c(N)n(CC(C)C)c(=O)[nH]c1=O	-7	.	1	5	0
COc1cccc(NC(=O)c2cccnn2)c1	-2	6	7	1	2
O=C(CCl)Nc1ccc(N2CCCCCC2)cc1	2	95*	5	11	-2
O=C(NC1CCCC1)N[C@@H]1CC[C@@H](CC(=O)N2CCOCC2)O[C@@H]1CO	.	.	4	.	0
CC1(C(=O)NCc2cccc(C(F)(F)F)c2)CCN1Cc1ccc(-c2ccccc2)o1 (stereo unspecified)	.	.	-29	.	22*
CCOc1ccccc1NC(=O)C(NCCc1ccc(OC)cc1)c1ccccc1 (stereo unspecified)	.	.	3	17	21*
Cc1cccc(C)c1NC(=O)CN(C)C(=O)c1ccccc1SCC(=O)N1CCCC1	5	20	-8	42*	3
Cc1ccc(NC(=O)c2nc(S(=O)(=O)Cc3ccccc3C)ncc2Cl)cc1C	0	-21	-1	9	35*
COc1ccc(NC(=O)N(C)C[C@H]2Oc3c(NC(=O)Cc4ccccc4)cccc3C(=O)N([C@H](C)CO)C[C@@H]2C)cc1	-5	.	14	8	0
CC(C)OC(=O)c1cn(-c2ccccc2)nc1-c1ccco1	-3	-12	5	7	23*
CCc1ccccc1NC(=O)c1ccc([N+](=O)[O-])s1	-6	41*	-8	-3	2
CN(CC(=O)Nc1c(Cl)cccc1Cl)C(=O)c1ccccc1SCC(=O)N1CCCC1	1	2	-6	29	-1
C=CCNC(=S)NNC(=O)c1ccc(Br)cc1	0	9	9	5	3
O=Cc1ccc(Oc2ccc(F)cc2)nc1	1	12	-1	2	-2
COc1ccc(S[C@]2(C(=O)N3CCN(c4ncccn4)CC3)CC(=O)N(C(=O)C3CC3)[C@@H]2c2ccc(OC)cc2)cc1	.	.	0	.	-3
CC(=O)Nc1ccc(S(=O)(=O)Nc2ccc3c(c2)CCC3)cc1	3	35*	13	11	0
COc1ccc(NS(=O)(=O)c2ccc3c(c2)NC(=O)CO3)c(OC)c1	1	3	6	8	-6
Cc1ccc(NC(=O)COC(=O)/C=C/c2ccco2)cc1S(=O)(=O)N(C)C	1	5	7	8	21*
COc1ccc(S[C@]2(C(=O)N3CCCC3)CC(=O)N(P(=O)(OC)OC)[C@@H]2c2ccc(OC)cc2)cc1	.	.	-15	.	8
C#CCOCCOCCOCCNc1nc(N2CCN(C(=O)CCCCCCCCCCNC(=O)[C@H](CCCCN)n3cc(C)nn3)CC2)nc(N2CCN(C(=O)CCCCCCCCCCNC(=O)[C@@H]([C@H](C)O)n3cc(C)nn3)CC2)n1	2	-3	.	54*	.
COc1ccccc1N(CC(=O)NCc1ccco1)S(=O)(=O)c1ccc(C)cc1	0	11	10	1	21*
SMILES	PAD4 FP inh	GSTO1 counter	TDP2 absorb	Apaf-1 inh	PRMT1 FP inh
CN(C)c1ccc(-c2[nH][nH]c(=O)c2NC(=O)c2ccc3ccccc3n2)cc1	.	.	90*	.	5
COc1cc2c3cc1Oc1cc(ccc1O)C[C@@H]1c4c(cc(OC)c(O)c4Oc4ccc(cc4)C[C@@H]3N(C)CC2)CC[N+]1(C)C	.	.	-13	.	-2
Oc1cc(-n2cccn2)c(O)cc1-n1cccn1	-13	70*	11	.	57*
CCN(Cc1cn(Cc2ccccc2)nn1)S(=O)(=O)c1ccc(N2CCCC2)cc1Br	.	.	4	.	-2
Cc1cc(=O)[nH]c(-n2ncc(C#N)c2N)n1	-7	26	6	2	6
CC(CCc1ccccc1)NC(=O)CN1CCSc2ccccc21 (stereo unspecified)	-7	36*	-3	20	-2
Fc1cccc(CSc2ccc(-c3ccco3)nn2)c1	-3	1	-14	3	24*
CCN1CCC(O)(/C=C/c2ccc(C(C)C)cc2)C(C(=O)/C=C/c2ccc(C(C)C)cc2)C1 (stereo unspecified)	.	.	3	.	24*
CN(C)c1cccc(-c2nccc(N3CCC(C(N)=O)CC3)n2)c1	.	.	-11	.	-5
O=C(Oc1ccccc1O)c1cccc2ccccc12	0	59*	-3	17	-1
